Test results as given in PMC3774303 (Journal of medicinal chemistry, 2013).
pIC50: −log10 of the molar value. “Also recorded” adds a separate entry of the source.

Experiments:
[1] = biological target: T1, CT-L proteolytic activity of the purified rabbit 20S proteasome (Oryctolagus cuniculus, UniProt G1T4Q9); assay: CT-L proteolytic activity assay, fluorogenic peptide Suc-Leu-Leu-Val-Tyr-AMC; format: biochemical; conditions: for IC50: IC50 (μM) CT-L, 1 nM purified 20S rabbit proteasome, 20 μM Suc-Leu-Leu-Val-Tyr-AMC, 1 h at 37 °C, average of 2 or more determinations; for fold loss of CT-L activity compared to 11ad: relative to 11ad
T1 sequence (G1T4Q9 60-263): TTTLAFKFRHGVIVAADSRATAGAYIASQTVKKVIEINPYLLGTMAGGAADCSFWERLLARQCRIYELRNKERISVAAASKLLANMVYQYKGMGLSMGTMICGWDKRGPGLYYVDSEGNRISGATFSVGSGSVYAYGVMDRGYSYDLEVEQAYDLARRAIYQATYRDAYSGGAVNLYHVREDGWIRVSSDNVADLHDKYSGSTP

[2] = tested on: MDA-MB-468 cells; assay: MTT proliferation/survival assay; format: cell-based, human; conditions: 120 h incubation
Procedure, shortened: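 MDA-MB-468 cells were grown in DMEM with 10% FBS and penicillin/streptomycin at 37 °C in 5% CO2, then attached overnight. They were exposed to varying inhibitor concentrations for 120 h. MTT (1 mg/ml in fresh medium) was added for 3 h, formazan dissolved in DMSO, and absorbance read at 540 nm. IC50 came from the fit Y = M + (L–M)/(1+10^(X–logIC50)).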

[3] = biological target: proteasomal CT-L activity in intact human MDA-MB-468 cancer cells (Homo sapiens, UniProt P28074); assay: CT-L activity in intact MDA-MB-468 cells; format: cell-based
[4] = biological target: T2, T-L activity of purified 20S rabbit proteasome (Oryctolagus cuniculus, UniProt G1SWK8); assay: T-L proteolytic activity assay, fluorogenic peptide Bz-Val-Gly-Arg-AMC; format: biochemical
T2 sequence (G1SWK8 44-271): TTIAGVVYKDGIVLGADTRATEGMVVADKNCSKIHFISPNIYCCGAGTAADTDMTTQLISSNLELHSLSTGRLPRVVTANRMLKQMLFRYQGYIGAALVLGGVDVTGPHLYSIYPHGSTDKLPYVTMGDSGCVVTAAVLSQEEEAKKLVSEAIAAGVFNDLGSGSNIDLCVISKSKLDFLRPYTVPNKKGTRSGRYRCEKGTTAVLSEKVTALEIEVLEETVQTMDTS

[5] = biological target: PGPH-L activity of purified 20S rabbit proteasome (Oryctolagus cuniculus, UniProt G1T235); assay: PGPH-L proteolytic activity assay, fluorogenic peptide Z-Leu-Leu-Glu-AMC; format: biochemical
[6] = tested on: CT-L activity of rabbit 20S proteasome; assay: Dialysis using purified rabbit 20S proteasome; format: biochemical
Procedure, shortened: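 Dialysed (3500 MWCO) against assay buffer at 4 °C; sampled at 0, 0.25, 1, 2, 4 and 18 h. CT-L activity read with 20 μM Suc-LLVY-AMC, 1 h at 37 °C, AMC ex 355/em 460 nm. Normalised to DMSO control.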

With `CC(C)N(Cc1nc(-c2ccccc2)no1)C(=O)COc1ccc2cc(Br)ccc2c1` [Compound 11r, 2-(6-Bromonaphthalen-2-yloxy)-N-isopropyl-N-((3-phenyl-1,2,4-oxadiazol-5-yl)methyl)acetamide] the IC50 [1] was > 10 µM.
With `CCCc1ccc(OCC(=O)N(Cc2nc(-c3cccnc3)no2)C(C)C)cc1` [Compound 11ad] the “inhibition of tumor cell survival/proliferation (MTT)” value [2] was “inhibited survival/proliferation; also recorded: anti-proliferative activity at low micromolar concentrations”, the pIC50 [3] was 6.43 and the “fold more potent than 1 (CT-L IC50)” value ([1]; relative to compound 1) was 22 fold. For the same compound, the pIC50 [4] was < 4.00 and the pIC50 [5] was < 4.00.
With `CCCc1ccc(OCC(=O)N(Cc2nc(-c3ncccn3)no2)C(C)C)cc1` [Compound 11ao, N-Isopropyl-2-(4-propylphenoxy)-N-((3-(pyrimidin-2-yl)-1,2,4-oxadiazol-5-yl)methyl)acetamide] the “fold loss of CT-L activity compared to 11ad” value [1] was 40 fold.
For `CC(C)N(Cc1nc(-c2ccccc2)no1)C(=O)COc1ccc(-c2ccccc2)cc1` [Compound 11q, 2-(Biphenyl-4-yloxy)-N-isopropyl-N-((3-phenyl-1,2,4-oxadiazol-5-yl)methyl)acetamide], the IC50 [1] was > 10 µM.
With `Cc1ccc(OCC(=O)N(CCc2nc(-c3ccccc3)no2)C(C)C)cc1` [Compound 23, N-Isopropyl-N-(2-(3-phenyl-1,2,4-oxadiazol-5-yl)ethyl)-2-(p-tolyloxy)acetamide] the IC50 [1] was > 10 µM.
In the case of `Cc1ccc(CNC(=O)N(Cc2nc(-c3ccccc3)no2)C(C)C)cc1` [Compound 14, 1-Isopropyl-3-(4-methylbenzyl)-1-((3 phenyl-1,2,4-oxadiazol-5-yl)methyl)urea], the IC50 [1] was > 10 µM.
For `Cc1ccc(OCC(=O)N(Cc2nc(-c3ccc(C)cc3)no2)C(C)C)cc1` [Compound 1, N-Isopropyl-N-((3-p-tolyl-1,2,4-oxadiazol-5-yl)methyl)-2-(p-tolyloxy)acetamide], the “time to full recovery of CT-L activity upon dialysis” value ([6]; pre-incubation with 10 μM compound for 30 min, dialysis at 4 °C) was ≤ 2 h, the “inhibition of tumor cell survival/proliferation (MTT)” value [2] was “inhibited survival/proliferation” and the pIC50 [4] was < 4.00. The pIC50 [5] was < 4.00.
`CC(C)N(Cc1nc(-c2ccccc2)no1)C(=O)COc1ccc(F)cc1` [Compound 11s, 2-(4-Fluorophenoxy)-N-isopropyl-N-((3-phenyl-1,2,4-oxadiazol-5-yl)methyl)acetamide] was tested, and the “fold loss of CT-L inhibitory activity compared to 11b” value ([1]; relative to 11b) was 16 fold.
In the case of `CC(C)N(Cc1nc(-c2ccc(C(F)(F)F)cc2)no1)C(=O)COc1ccccc1` [Compound 11l, N-Isopropyl-2-phenoxy-N-((3-(4-(trifluoromethyl)phenyl)-1,2,4-oxadiazol-5-yl)methyl)acetamide], the “fold loss of CT-L activity compared to 1” value ([1]; relative to compound 1) was 18 fold.
`CC(C)N(Cc1nc(-c2ccccc2)no1)C(=O)COc1ccccc1` [Compound 11j, N-Isopropyl-2-phenoxy-N-((3-phenyl-1,2,4-oxadiazol-5-yl)methyl)acetamide] was tested, and the “fold loss of CT-L activity compared to 1” value ([1]; relative to compound 1) was 10 fold.
For `CC(=O)N[C@@H](CSC(=O)[C@]1([C@@H](O)C(C)C)NC(=O)[C@H](C)[C@@H]1O)C(=O)O` [lactacystin, reference compound], the “CT-L activity recovered upon dialysis” value ([6]; after 18 hours of dialysis, lactacystin 2.5 μM) was “very little CT-L activity was recovered”.
With `Cc1ccc(OCC(=O)N(Cc2nc(-c3ccc(C)cc3)no2)CC(C)C)cc1` [Compound 12a, N-Isobutyl-N-((3-p-tolyl-1,2,4-oxadiazol-5-yl)methyl)-2-(p-tolyloxy)acetamide] the “fold loss of CT-L activity compared to 1” value ([1]; relative to compound 1) was 4 fold.
With `Cc1ccc(-c2noc(CN(C(=O)COc3ccccc3)C(C)C)n2)cc1` [Compound 11k, N-Isopropyl-2-phenoxy-N-((3-p-tolyl-1,2,4-oxadiazol-5-yl)methyl)acetamide] the “fold loss of CT-L activity compared to 1” value ([1]; relative to compound 1) was 14 fold.
In the case of `CCN(Cc1nc(-c2ccc(C)cc2)no1)C(=O)COc1ccc(C)cc1` [Compound 12b, N-Ethyl-N-((3-p-tolyl-1,2,4-oxadiazol-5-yl)methyl)-2-(p-tolyloxy)acetamide], the “fold loss of CT-L activity compared to 1” value ([1]; relative to compound 1) was 10 fold.
For `CCCc1ccc(OCC(=O)N(Cc2nc(-c3cnccn3)no2)C(C)C)cc1` [Compound 11am, N-Isopropyl-2-(4-propylphenoxy)-N-((3-(pyrazin-2-yl)-1,2,4-oxadiazol-5-yl)methyl)acetamide], the “fold loss of CT-L activity compared to 11ad” value [1] was 3 fold.
